Screening data from PubChem.
The full list was thinned out, with hits kept by preference.
INS promoter act – TRM-6 insulin promoter activation; TRM-6 cells (human fetal islet line), insulin promoter eGFP reporter, imaging; plate-scaled: unstimulated 0, stimulated control 100; activation, % at 2 µM; hit rate 0.81% among 130,000;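 active = activation at 2 µM above a set limit, confirmed on inspection of the cell images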;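 also: share of cells whose green reporter signal exceeds an intensity cutoff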
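Test system: TRM-6 insulin promoter–eGFP reporter cells / Quantity: 1,000 cells per well / Reagent: tamoxifen inducer, 0.75 µM, in seeding medium / Compound dosing: 2 µM final, single concentration / Schedule: overnight tamoxifen, then two-day compound incubation at 37 °C / Measured by: automated fluorescence imaging of paraformaldehyde-fixed, Hoechst-counterstained cells, green channel / Read-out: percent activation from GFP-positive cell fraction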
A number is an active result; 0 = inactive.

SMILES	INS promoter act
c1ccc(-n2nnnc2OCCOc2nnnn2-c2ccccc2)cc1	0
N#Cc1c(N2CCN(C(=O)c3ccco3)CC2)nc(-c2ccccc2)c2c1CCCC2	0
Clc1ccccc1Nc1nc(-c2cccnc2)cs1	358.3
CC1CC(C)CN(CCCNC(=O)CCNC(=O)Cn2ccc3ccccc3c2=O)C1 (stereo not given)	0
CSc1ccc(/C=N/NC(=O)c2ccc(C)c(C)c2)cc1	0
CCc1nnc(NC(=O)c2ccc3c(c2)C(=O)N(C(C)(C)C)C3=O)s1	0
O=C(Nc1ccccc1)Nc1cccc(Cl)c1Cl	0
O=C(/C=C/c1ccc(F)cc1)c1ccccc1Br	0
O=C(/C=C/c1ccc2c(c1)OCO2)Nc1ccc(Cl)cn1	0
CCCCCCSC1=C(C#N)C(=O)NC2(CCCCC2)S1	0
CC(C)c1ccc(C2C(C#N)=C(N)N3C(=C2C#N)Sc2ccccc23)cc1 (stereo not given)	0
Cc1ccc(C2C(C#N)=C(N)SC(N)=C2C#N)cc1	121
COc1cc(-c2nc(S(=O)(=O)c3ccc(Cl)cc3)c(N3CCOCC3)o2)cc(OC)c1OC	0
CCOC(=O)C(=CNc1ccc2c(c1)nnn2-c1ccc(Cl)cc1)C(=O)OCC	0
CC(C)c1ccccc1NS(=O)(=O)N(C)C	380.0
COc1ccc(S(=O)(=O)NNC(=O)C2Cc3c(ccc4ccccc34)O2)cc1 (stereo not given)	0
O=C(NC1CCCc2ccccc21)C1CCN(S(=O)(=O)c2cnc[nH]2)CC1 (stereo not given)	0
Fc1cccc(-n2ncc(-c3nnnn3-c3ccccc3)c2C(F)(F)F)c1	528.6
Cc1cc(NC(=O)CSc2nc3ccsc3c(=O)n2NC(=O)c2ccccc2)no1	436
CCCN(CCC)c1nc(N)nc(-c2cc(Cl)ccc2OC)n1	82.9
CCOC(=O)c1c(-c2ccc(C)cc2)csc1NC(=O)C1CCCO1 (stereo not given)	0
Cc1ccc(NC(=O)c2cc(S(=O)(=O)c3ccccc3)ccc2Cl)cc1	0
CCSc1nc2ccccc2c(=O)n1OCC(=O)OC	0
Cc1cc2n(c(=O)c1C#N)CCCN2c1ccccc1	0
Cc1ccc(C(=O)OCC2OC3OC(C)(C)OC3C2O)cc1 (stereo not given)	0
SMILES	INS promoter act
Cc1cccc(NC(=O)C(=O)NCc2ccc3c(c2)OCO3)c1C	0
Nc1ccc(C#Cc2ccccc2)cc1	207
CCCCN1C2CCCC1CC(NC(=O)N(C(C)C)C(C)C)C2 (stereo not given)	0
COc1ccc(NC(=O)COC(=O)C2CC3C=CC2C3)cc1 (stereo not given)	0
O=C1CCCS(=O)(=O)c2ccccc21	0
O=C(CSc1ccc(-c2ccccc2)nn1)NCc1ccco1	443.8
CC1CCCC(NC(=O)COC(=O)CCSc2ccccc2)C1C (stereo not given)	0
CCOc1cc(NC(=O)c2ccco2)c(OCC)cc1NC(=O)Cc1cccc(OC)c1	0
Cc1cc(NC(=O)c2c(F)cccc2F)n(-c2nc3ccccc3[nH]2)n1	0
CC(C)NC(=O)c1cc2cc(Br)ccc2oc1=O	129
CCC(=O)Nc1cc(C(=O)OC(C(=O)c2ccc(C)c(C)c2)c2ccccc2)ccc1C (stereo not given)	0
COc1ccc(-c2nc(CSCC(=O)NC3CCCc4ccccc43)c(C)o2)cc1 (stereo not given)	0
COc1ccc(-c2noc(CCN3C(=O)c4ccccc4C3=O)n2)cc1OC	0
CCOC(=O)C1=C(N)c2ccccc2CC1C(C)C (stereo not given)	0
COc1ccc(Nc2nc(-c3cccs3)cs2)cc1	0
COc1ccc(C2Nc3ccccc3C(=O)N2c2ccc(C)cc2)cc1Cn1nc(C)c([N+](=O)[O-])c1C (stereo not given)	129.0
N#Cc1c(N)nc2c(c1-c1ccncc1)CCCC2	0
Cc1ccc(C(=O)NC(=S)NCc2ccco2)cc1	0
Fc1ccccc1N1CCN(Cc2nc(-c3ccc(Cl)cc3Cl)no2)CC1	0
COC(=O)c1cn(NC(=O)c2cccc(F)c2)c(=O)c2ccccc12	0
Cc1nonc1NC(=O)CSc1nc2c(C)cccc2cc1C#N	809.1
Cc1c(NC(=O)c2ccccc2)c(=O)n(-c2ccccc2)n1C	0
COc1ccc(C(=O)NCc2nnc(SCC(=O)Nc3nc4ccc(C)cc4s3)o2)cc1OC	0
Cc1nc(S(=O)(=O)N2CCOCC2)c(C#N)c(C)c1Cl	0
N=c1oc2c3c4c(cc2cc1C(=O)Nc1ccccc1)CCCN4CCC3	900
SMILES	INS promoter act
CCOc1ccc(-c2cc(C(=O)N3CCN(c4ccccn4)CC3)c3ccccc3n2)cc1	740
CCCc1cc(=O)[nH]c(SCc2cccnc2)n1	0
CC(C)(C)C1CCC(C(=O)OCC(=O)N2CCOCC2)CC1 (stereo not given)	0
COc1cc(N2CCCC2)c(OC)cc1/C=C(/C#N)c1ccc(Br)cc1	87
NC1=NC(=O)C(CC(=O)c2ccc(Cl)cc2)S1 (stereo not given)	0
CC1(C)C(=O)N(OCc2ccccc2)C(C)(C)C(=O)N1OCc1ccccc1	0
O=C(CSc1ncc(-c2ccccc2)n1-c1ccccc1)NCc1ccco1	0
CCCCCNC(=O)C(C)Sc1ccc(Cl)cc1 (stereo not given)	0
CN1c2ccccc2N(C)C1c1ccc2c(c1)OCO2	0
CCOc1ccccc1-n1c(SCC(=O)NC2CCCC2)nnc1-c1ccoc1C	0
Cc1cc(C(F)(F)F)nc(SCC(=O)Nc2ccccc2)n1	0
Nn1c(SCC(=O)Nc2ccc3c(c2)OCO3)nnc1-c1ccccc1	0
Cc1cccc(C)c1N1CC(=O)N(c2c(C)cccc2C)CC1=O	0
CCC(CC)C(=O)c1c[nH]c(C(=O)NCc2ccncc2)c1	0
N#CCCn1cc(/C=C2\NC(=S)N(c3ccccc3)C2=O)c(-c2ccc(-c3ccccc3)cc2)n1	0
Cc1ccc(S(=O)(=O)Nc2cc(C(C)C)c(O)cc2C)cc1	0
O=c1c2c(-c3ccc([N+](=O)[O-])cc3)csc2nc2n1CCC2	481.3
O=C(O)CCc1nnc(SCC(=O)Nc2cccc(C(F)(F)F)c2)[nH]c1=O	0
COC(=O)c1ccc2c(=O)n(CC3CCCO3)c(SCC(=O)NCCc3ccc(S(N)(=O)=O)cc3)nc2c1 (stereo not given)	0
CCCn1c2c(c(O)c(C(=O)Nc3nc4ccccc4s3)c1=O)CCCC2	0
O=C(C1=C(O)C(=O)N(CCCN2CCOCC2)C1c1ccccn1)c1cc2ccccc2o1 (stereo not given)	0
Cn1c(SCC(=O)NCc2ccco2)nnc1-c1ccc(S(=O)(=O)N2CCOCC2)cc1	0
O=C(CN1C(=O)C2CC=CCC2C1=O)NC1CCCc2ccccc21 (stereo not given)	83.1
Cc1nnc(NC(=O)CSc2ncnc3c2cnn3-c2ccccc2C)s1	147
CCC(=O)Nc1nc(C)nc(C)c1C(C)=O	0
SMILES	INS promoter act
C#CCOC(=O)c1ccc(-n2cncn2)nc1	0
COc1ccc(OC)c2c1nc1n2CCS1	0
OCCN(Cc1ccccc1)CC1CC2C=CC1C2 (stereo not given)	0
CCCCn1c(CN(C)Cc2ccccc2)nc2c1c(=O)n(C)c(=O)n2C	0
COc1ccc2[nH]c(=O)c(CN(C(C)=O)c3cccc(C)c3)cc2c1	0
COc1ccc(C2N(c3ccccc3)CCN2c2ccccc2)cc1O	0
